Experiment [1] has as its target T1, E-selectin (Homo sapiens) (UniProt P16581).
T1 sequence (whole entry): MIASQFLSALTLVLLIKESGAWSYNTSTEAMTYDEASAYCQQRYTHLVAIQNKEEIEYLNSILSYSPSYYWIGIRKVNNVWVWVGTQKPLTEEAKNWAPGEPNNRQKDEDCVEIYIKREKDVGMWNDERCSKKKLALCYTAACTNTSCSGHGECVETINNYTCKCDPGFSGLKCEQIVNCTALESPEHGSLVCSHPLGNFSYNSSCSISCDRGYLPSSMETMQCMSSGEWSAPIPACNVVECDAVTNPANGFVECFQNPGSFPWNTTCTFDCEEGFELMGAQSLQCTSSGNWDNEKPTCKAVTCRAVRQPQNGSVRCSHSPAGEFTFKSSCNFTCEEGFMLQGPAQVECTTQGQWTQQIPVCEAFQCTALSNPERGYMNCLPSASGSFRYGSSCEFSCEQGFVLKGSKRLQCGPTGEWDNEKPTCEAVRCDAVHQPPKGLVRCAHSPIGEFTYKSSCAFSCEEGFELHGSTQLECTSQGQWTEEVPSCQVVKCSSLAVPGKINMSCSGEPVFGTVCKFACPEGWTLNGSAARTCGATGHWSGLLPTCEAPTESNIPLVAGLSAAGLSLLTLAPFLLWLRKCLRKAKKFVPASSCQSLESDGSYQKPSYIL
The experiment in a line: In vitro inhibitory activity against sialyl Lewis X expressing HL60 cell binding to recombinant human E-selectin at 27 mM concentration. As to conditions: HL-60. In kind it is cell-based. The method in brief: (§1)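 Human E-selectin (lectin, EGF and two complement repeats) fused to mouse IgG was captured on anti-mouse IgG magnetic beads overnight at 4 °C. Wells were pre-blocked with 3% BSA/PBS. Compound in PBS was mixed with calcein-labelled HL60 cells (10⁷/mL, RPMI 1640 + 10% FCS) and beads (4 × 10⁶/mL) for 10 min at room temperature. Unbound cells were removed magnetically with two PBS washes, and bound cells were lysed in 1% NP40.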

The target in experiment [2] is T2, P-selectin (Homo sapiens) (UniProt P16109).
T2 sequence (whole entry): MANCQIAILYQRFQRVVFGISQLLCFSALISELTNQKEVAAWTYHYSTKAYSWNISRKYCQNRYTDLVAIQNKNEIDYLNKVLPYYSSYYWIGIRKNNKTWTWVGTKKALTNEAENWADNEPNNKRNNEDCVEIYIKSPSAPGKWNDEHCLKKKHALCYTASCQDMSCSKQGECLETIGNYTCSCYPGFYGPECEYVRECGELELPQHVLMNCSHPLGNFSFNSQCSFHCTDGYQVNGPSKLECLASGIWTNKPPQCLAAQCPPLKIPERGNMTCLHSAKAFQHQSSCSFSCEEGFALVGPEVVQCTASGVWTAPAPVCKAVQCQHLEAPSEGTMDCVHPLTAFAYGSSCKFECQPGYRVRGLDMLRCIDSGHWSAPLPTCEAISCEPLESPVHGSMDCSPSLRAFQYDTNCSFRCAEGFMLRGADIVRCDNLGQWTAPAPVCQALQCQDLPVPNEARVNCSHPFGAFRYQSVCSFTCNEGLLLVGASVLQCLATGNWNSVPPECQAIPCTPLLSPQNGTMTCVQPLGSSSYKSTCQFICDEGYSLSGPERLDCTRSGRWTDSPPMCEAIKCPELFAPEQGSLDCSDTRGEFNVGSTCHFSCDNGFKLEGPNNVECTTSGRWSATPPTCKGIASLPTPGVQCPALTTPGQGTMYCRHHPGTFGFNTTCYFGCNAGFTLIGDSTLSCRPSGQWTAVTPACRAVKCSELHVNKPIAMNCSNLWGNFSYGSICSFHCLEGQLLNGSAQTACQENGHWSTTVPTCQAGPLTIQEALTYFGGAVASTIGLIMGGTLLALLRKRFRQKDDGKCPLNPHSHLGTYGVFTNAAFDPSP
The experiment is described as follows: In vitro inhibitory activity against sialyl Lewis X expressing HL60 cell binding Selectin P at 20 mM concentration. Format: cell-based. Particulars: HL-60.

The target of experiment [3] is T1, E-selectin (Homo sapiens). The experiment in a line: In vitro inhibitory activity against sialyl Lewis X expressing HL60 cell binding to recombinant human E-selectin at 32 mM concentration. In kind it is cell-based. Particulars: HL-60. The essentials:
as §1

Experiment [4] deals with T3, L-selectin (Mus musculus) (UniProt P18337).
T3 sequence (whole entry): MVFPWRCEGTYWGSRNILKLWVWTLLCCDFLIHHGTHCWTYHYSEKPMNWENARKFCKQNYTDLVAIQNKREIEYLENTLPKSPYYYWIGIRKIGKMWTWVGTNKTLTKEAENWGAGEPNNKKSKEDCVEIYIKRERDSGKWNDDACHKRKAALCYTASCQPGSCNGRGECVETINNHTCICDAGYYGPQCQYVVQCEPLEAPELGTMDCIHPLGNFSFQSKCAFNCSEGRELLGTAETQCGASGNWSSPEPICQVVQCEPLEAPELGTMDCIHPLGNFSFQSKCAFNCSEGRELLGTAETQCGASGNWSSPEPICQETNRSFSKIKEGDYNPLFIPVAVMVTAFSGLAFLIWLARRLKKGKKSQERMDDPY
The experiment in a line: In vitro inhibitory activity against sialyl Lewis X expressing HL60 cell binding Selectin L at 5 mM concentration. Format: cell-based. Particulars: HL-60.

Experiment [5] deals with T3, L-selectin (Mus musculus). The experiment in a line: In vitro inhibitory activity against sialyl Lewis X expressing HL60 cell binding to Selectin L at 6 mM concentration. In kind it is cell-based. Particulars: HL-60.
In experiment [6] the target is T2, P-selectin (Homo sapiens). The experiment in a line: In vitro inhibitory activity against sialyl Lewis X expressing HL60 cell binding Selectin P at 10 mM concentration. In kind it is cell-based. As to conditions: HL-60.
Experiment [7] has as its target T2, P-selectin (Homo sapiens). The experiment in a line: In vitro inhibitory activity against sialyl Lewis X expressing HL60 cell binding Selectin P at 27 mM concentration. Particulars: HL-60. Format: cell-based.
In a further experiment the target is T4, E-selectin (Homo sapiens, UniProt P16581).
T4 sequence (P16581 whole entry): T1 sequence (whole entry)
The experiment in a line: In vitro inhibition of HL60 (human leukemia) cell binding to human recombinant e-selectin. In kind it is cell-based, HL-60. The method in brief:
as §1

For experiment [8], the target named is T1, E-selectin (Homo sapiens). The experiment in a line: In vitro inhibitory activity against sialyl Lewis X expressing HL60 cell binding to recombinant human E-selectin at 20 mM concentration. Format: cell-based. As to conditions: HL-60. The method in brief: as §1
Experiment [9] concerns the target T3, L-selectin (Mus musculus). The experiment is described as follows: In vitro inhibitory activity against sialyl Lewis X expressing HL60 cell binding to Selectin L at 3 mM concentration. Particulars: HL-60.
The target in experiment [10] is T1, E-selectin (Homo sapiens). The experiment in a line: In vitro inhibitory activity against sialyl Lewis X expressing HL60 cell binding to recombinant human E-selectin at 17 mM concentration. Format: cell-based. Particulars: HL-60. The method in brief: as §1
The next experiment addresses T5, P-selectin (Homo sapiens, UniProt P16109).
T5 sequence (P16109 whole entry): T2 sequence (whole entry)
The experiment in a line: In vitro inhibitory activity against sialyl Lewis X expressing HL60 cell binding Selectin P. Format: cell-based, HL-60.

For experiment [11], the target named is T2, P-selectin (Homo sapiens). The experiment is described as follows: In vitro inhibitory activity against sialyl Lewis X expressing HL60 cell binding Selectin P at 24 mM concentration. As to conditions: HL-60. In kind it is cell-based.
Experiment [12] has as its target T3, L-selectin (Mus musculus). The experiment in a line: In vitro inhibitory activity against sialyl Lewis X expressing HL60 cell binding to Selectin L at 8 mM concentration. In kind it is cell-based. As to conditions: HL-60.
For experiment [13], the target named is T2, P-selectin (Homo sapiens). The experiment is described as follows: In vitro inhibitory activity against sialyl Lewis X expressing HL60 cell binding Selectin P at 25 mM concentration. Format: cell-based. Particulars: HL-60.

The structures appear in SMILES notation.

As usually defined, the inhibition is the relative decrease from the control value, in per cent. As for `NCCCC[C@H](NC(=O)c1ccc(-c2ccccc2O[C@H]2O[C@H](CO)[C@@H](O)[C@@H](O)[C@@H]2O)cc1)C(=O)O`, in experiment [1], the inhibition was found to be 33%.

In the case of `O=C(O)C[C@@H](NC(=O)c1cccc(-c2ccccc2O[C@H]2O[C@H](CO)[C@@H](O)[C@@H](O)[C@@H]2O)c1)C(=O)O`, the figures for the inhibition in experiment [2], in experiment [3] and in experiment [4] were 40%, 0% and 0%, respectively.

For the compound `CC(C(=O)O)c1cccc(-c2ccccc2O[C@H]2O[C@H](CO)[C@@H](O)[C@@H](O)[C@@H]2O)c1` (stereo in doubt; 9s), the values for the inhibition in experiment [5] and in [6] were 0% and 30%, respectively.

The IC50 is the point on the concentration scale where inhibition reaches its midpoint. Regarding `O=C(O)c1cccc(-c2ccccc2O[C@H]2O[C@H](CO)[C@@H](O)[C@@H](O)[C@@H]2O)c1`, the values for the inhibition in experiment [7] and in experiment [5] were 0% and 15%, respectively. The IC50 on E-selectin came to 16 mM.

For `O=C(O)CCC(=O)c1ccc(-c2ccccc2O[C@H]2O[C@H](CO)[C@@H](O)[C@@H](O)[C@@H]2O)cc1`, the inhibition in [8] stood at 40%; in [2], 0%; in experiment [9], 0%.

For the compound `O=C(O)C(Oc1cccc(-c2ccccc2O[C@H]2O[C@H](CO)[C@@H](O)[C@@H](O)[C@@H]2O)c1)c1ccccc1` (stereo partly specified), the results for the inhibition in experiment [10] and in experiment [5] were 70% and 0%, respectively. Further, on P-selectin, the IC50 stood at 17 mM.

Take `O=C(O)COCc1cccc(-c2ccccc2O[C@H]2O[C@H](CO)[C@@H](O)[C@@H](O)[C@@H]2O)c1`: the inhibition in [11] worked out at 0%; in [5], 30%. The IC50 on E-selectin was 9.5 mM.

`O=C(O)COc1ccccc1-c1ccccc1O[C@H]1O[C@H](CO)[C@@H](O)[C@@H](O)[C@@H]1O`: the inhibition in experiment [12] was 0%; in experiment [13], 20%. Besides, the half-inhibitory concentration (IC50) on E-selectin was 20 mM.

The record behind these values is ChEMBL document CHEMBL1128216, “Rational design and synthesis of small molecule, non-oligosaccharide selectin inhibitors: (alpha-D-mannopyranosyloxy)biphenyl-substituted carboxylic acids” (J Med Chem, 1995).
